ChEMBL document CHEMBL1125183, “3-Hydroxy-3-methylglutaryl-coenzyme a reductase inhibitors. 7. Modification of the hexahydronaphthalene moiety of simvastatin: 5-oxygenated and 5-oxa derivatives” (J Med Chem, 1991)

Key:
[1] = system: Canis familiaris; test: Inhibition of cholesterol synthesis in cholestyramine-primed dogs at 4 mg/kg per day dose in Dog-1; format: functional, Canis lupus familiaris
Procedure, shortened: (§1)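 Male beagles were fed a low-cholesterol semisynthetic diet once daily, with 12 g cholestyramine per day in the diet. Pretreatment plasma cholesterol was established, then one dog per compound received 4 mg/kg mixed into the diet for 21 days and was then crossed over to the lovastatin control at the same dose for 2-3 weeks. Jugular blood was taken twice weekly. Plasma cholesterol was measured colorimetrically (Liebermann-Burchard) after extraction and saponification and reported as % change from the resin-treated state.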

[2] = system: Canis familiaris; test: Inhibition of cholesterol synthesis in cholestyramine-primed dogs at 4 mg/kg per day dose in Dog-2; format: functional, Canis lupus familiaris; procedure, shortened: as §1
[3] = system: Canis familiaris; test: Inhibition of cholesterol synthesis in cholestyramine-primed dogs at 4 mg/kg per day dose in Dog-3:; format: functional, Canis lupus familiaris; procedure, shortened: as §1
[4] = biological target: T1, 3-hydroxy-3-methylglutaryl-coenzyme A reductase (Rattus norvegicus, UniProt P51639); test: In vitro ability to inhibit solubilized, partially purified, rat liver HMG-CoA reductase
T1 sequence (P51639 whole entry): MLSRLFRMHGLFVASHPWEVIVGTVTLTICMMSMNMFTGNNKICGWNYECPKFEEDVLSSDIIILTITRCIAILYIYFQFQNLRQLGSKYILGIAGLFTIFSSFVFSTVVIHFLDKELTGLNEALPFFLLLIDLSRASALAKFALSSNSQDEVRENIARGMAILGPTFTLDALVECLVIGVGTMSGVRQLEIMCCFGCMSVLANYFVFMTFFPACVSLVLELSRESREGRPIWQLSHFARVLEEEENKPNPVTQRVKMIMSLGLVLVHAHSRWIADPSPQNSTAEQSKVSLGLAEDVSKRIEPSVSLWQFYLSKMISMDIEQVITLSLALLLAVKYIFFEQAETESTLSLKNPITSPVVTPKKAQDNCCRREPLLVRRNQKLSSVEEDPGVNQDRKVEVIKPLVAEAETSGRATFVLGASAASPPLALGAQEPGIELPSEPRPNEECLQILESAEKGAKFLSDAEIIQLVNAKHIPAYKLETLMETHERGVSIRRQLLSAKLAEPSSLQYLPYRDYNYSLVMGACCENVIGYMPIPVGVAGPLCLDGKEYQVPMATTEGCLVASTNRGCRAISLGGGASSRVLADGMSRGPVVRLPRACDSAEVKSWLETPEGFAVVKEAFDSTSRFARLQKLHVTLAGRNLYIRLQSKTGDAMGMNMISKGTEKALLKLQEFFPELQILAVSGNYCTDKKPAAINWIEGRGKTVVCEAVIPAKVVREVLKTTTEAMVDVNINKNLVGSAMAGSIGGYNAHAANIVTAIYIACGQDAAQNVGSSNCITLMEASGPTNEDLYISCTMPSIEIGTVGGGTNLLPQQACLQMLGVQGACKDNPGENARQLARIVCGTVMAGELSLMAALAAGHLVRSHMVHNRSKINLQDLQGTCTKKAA
Procedure, shortened: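 Enzyme tested as the sodium salt of the dihydroxy carboxylate form, against solubilized, partially purified rat liver HMG-CoA reductase. Conditions follow a procedure the paper cites from earlier work.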

[5] = organism: Rattus norvegicus; test: The compound was evaluated for acute inhibition of cholesterol synthesis in rat; percent change of [14C]cholesterol; format: functional
Procedure, shortened: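 Rats received a single oral dose of 0.45 mg/kg. Synthesis of cholesterol from [14C]acetate was measured at a fixed time after dosing and reported as % change in [14C]cholesterol.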

[6] = Relative potency with respect to compactin; format: ADME
[7] = system: Canis familiaris; test: Inhibition of cholesterol synthesis in cholestyramine-primed dogs at 4 mg/kg per day dose in Dog 1; format: functional, Canis lupus familiaris; procedure, shortened: as §1
[8] = system: Canis familiaris; test: Inhibition of cholesterol synthesis in cholestyramine-primed dogs at 4 mg/kg per day dose in Dog-3; format: functional, Canis lupus familiaris; procedure, shortened: as §1
[9] = system: Canis familiaris; test: Inhibition of cholesterol synthesis in cholestyramine-primed dogs at 4 mg/kg per day dose in Dog 2; format: functional, Canis lupus familiaris; procedure, shortened: as §1

| Structure (SMILES) | IC50 [4] | Change [5] | Relative potency [6] | other results |
| --- | --- | --- | --- | --- |
| CC[C@H](C)C(=O)O[C@H]1C[C@@H](C)C=C2C=C[C@H](C)[C@H](CC[C@@H]3C[C@@H](O)CC(=O)O3)C21 (some centres not stated) | – | – | – | Change [1]: 25%; Change [2]: 38%; Change [3]: 25% |
| CCC(C)(C)C(=O)O[C@H]1C[C@H](C)C(=O)[C@@H]2CC[C@H](C)[C@H](CC[C@@H]3C[C@@H](O)CC(=O)O3)C12 (some centres not stated) | 59 nM | -68% | 63 | – |
| CCC(C)(C)C(=O)O[C@H]1C[C@H](C)[C@H](O)[C@@H]2CC[C@H](C)[C@H](CC[C@@H]3C[C@@H](O)CC(=O)O3)C12 (some centres not stated) | 269 nM | – | 11.1 | – |
| CCC(C)(C)C(=O)O[C@H]1CC(C)(C)O[C@@H]2CC[C@H](C)[C@H](CC[C@@H]3C[C@@H](O)CC(=O)O3)C12 (some centres not stated) | 35 nM | -67% | 70 | Change [7]: 20% |
| CCC(C)(C)C(=O)O[C@H]1C[C@@H](C)[C@@H](O)[C@@H]2CC[C@H](C)[C@H](CC[C@@H]3C[C@@H](O)CC(=O)O3)C12 (some centres not stated) | 40.8 nM | -37% | 73 | Change [8]: 19% |
| CCC(C)(C)C(=O)O[C@@H](C[C@@H](C)CO)C1[C@H](O)CC[C@H](C)[C@@H]1CC[C@@H]1C[C@@H](O)CC(=O)O1 (some centres not stated) | 2800 nM | – | 0.5 | – |
| CCC(C)(C)C(=O)O[C@H]1C[C@@H](C)[C@@H](OC(=O)NCc2ccccc2)[C@@H]2CC[C@H](C)[C@H](CC[C@@H]3C[C@@H](O)CC(=O)O3)C12 (some centres not stated) | 5 nM | -27% | 360 | – |
| CCC(C)(C)C(=O)O[C@H]1C[C@@H](C)[C@@H](OC(=O)N(Cc2ccccc2)Cc2ccccc2)[C@@H]2CC[C@H](C)[C@H](CC[C@@H]3C[C@@H](O)CC(=O)O3)C12 (some centres not stated) | 16 nM | -4% | 94 | – |
| C=C(C)C[C@H](OC(=O)C(C)(C)CC)C1[C@H](O)CC[C@H](C)[C@@H]1CC[C@@H]1C[C@@H](O)CC(=O)O1 (some centres not stated) | 1700 nM | – | 0.9 | – |
| CCC(C)(C)C(=O)O[C@H]1C[C@@H](C)[C@@H](OP(=O)(c2ccccc2)c2ccccc2)[C@@H]2CC[C@H](C)[C@H](CC[C@@H]3C[C@@H](O)CC(=O)O3)C12 (some centres not stated) | 6 nM | -27% | 300 | – |
| CCC(C)(C)C(=O)O[C@H]1C[C@@H](C)[C@@H](OCCc2ccccc2)[C@@H]2CC[C@H](C)[C@H](CC[C@@H]3C[C@@H](O)CC(=O)O3)C12 (some centres not stated) | 6 nM | -39% | 300 | – |
| CCC(C)(C)C(=O)O[C@H]1C[C@@H](C)CC2CC[C@H](C)[C@H](CC[C@@H]3C[C@@H](O)CC(=O)O3)C21 (some centres not stated) | 13 nM | – | 138 | – |
| CCC(C)(C)C(=O)O[C@H]1C[C@H](C)[C@@H](O)[C@@H]2CC[C@H](C)[C@H](CC[C@@H]3C[C@@H](O)CC(=O)O3)C12 (some centres not stated) | 48.6 nM | -54% | 61 | Change [9]: 34% |
| CCC(C)(C)C(=O)O[C@H]1C[C@@H](C)C(=O)[C@@H]2CC[C@H](C)[C@H](CC[C@@H]3C[C@@H](O)CC(=O)O3)C12 (some centres not stated) | 34 nM | -56% | 125 | – |
| CCC(C)(C)C(=O)O[C@H]1C[C@@](C)(CSc2ccccc2)O[C@@H]2CC[C@H](C)[C@H](CC[C@@H]3C[C@@H](O)CC(=O)O3)C12 (some centres not stated) | 6.6 nM | -34% | 258 | – |
| CCC(C)(C)C(=O)O[C@H]1C[C@](C)(CSc2ccccc2)O[C@@H]2CC[C@H](C)[C@H](CC[C@@H]3C[C@@H](O)CC(=O)O3)C12 (some centres not stated) | 6 nM | 0% | 280 | – |
